How the values were obtained:
[1] = test system: NCI-H1975; assay: Antiproliferative activity against human NCI-H1975 cells incubated for 72 hrs by MTT assay; assay type: functional, cell-based; conditions: NCI-H1975, 72 h
[2] = test system: A-431; assay: Antiproliferative activity against human A431 cells incubated for 72 hrs by MTT assay; assay type: functional, cell-based; conditions: A-431, 72 h
[3] = test system: HCC827; assay: Antiproliferative activity against human HCC827 cells incubated for 72 hrs by MTT assay; assay type: functional, cell-based; conditions: HCC827, 72 h
[4] = test system: A549; assay: Antiproliferative activity against human A549 cells incubated for 72 hrs by MTT assay; assay type: functional, cell-based; conditions: A549, 72 h
[5] = Antiproliferative activity against NHBE cells incubated for 72 hrs by MTT assay; assay type: ADME, cell-based; conditions: Homo sapiens
[6] = test system: Epidermal growth factor receptor (Homo sapiens), P00533 [L858R,T790M]; assay: Inhibition of EGFR L858R/T790M mutant phosphorylation in human NCI-H1975 cells at 0.2 to 5 uM by Western blotting assay; assay type: cell-based
How it was run: (§1)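 H1975 and A431 cells were treated and then lysed. Lysates were cleared at 12,000 g, 15 min, 4 °C. 50 µg protein was run on 8–12% SDS-PAGE and transferred to PVDF. Membranes were blocked in 5% skim milk, then probed for EGFR, p-EGFR, AKT, p-AKT, ERK, p-ERK and actin. Detection was by ECL. Band IOD was normalized to actin.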

[7] = test system: Epidermal growth factor receptor (Homo sapiens), P00533 [L858R,T790M]; assay: Inhibition of EGFR L858R/T790M mutant phosphorylation in human NCI-H1975 cells at 5 uM by Western blotting assay; assay type: cell-based; how it was run: as §1
[8] = test system: Epidermal growth factor receptor (Homo sapiens), P00533 [L858R,T790M]; assay: Inhibition of EGFR L858R/T790M mutant phosphorylation in human NCI-H1975 cells assessed as reduction in AKT phosphorylation at 0.2 to 5 uM by Western blotting assay; assay type: cell-based; how it was run: as §1
[9] = test system: Epidermal growth factor receptor (Homo sapiens), P00533 [L858R,T790M]; assay: Inhibition of EGFR L858R/T790M mutant phosphorylation in human NCI-H1975 cells assessed as reduction in ERK phosphorylation at 0.2 to 5 uM by Western blotting assay; assay type: cell-based; how it was run: as §1
[10] = target: T1, Epidermal growth factor receptor (Homo sapiens, UniProt P00533); assay: Inhibition of wild type EGFR phosphorylation in human A431 cells at 0.2 to 5 uM by Western blotting assay; assay type: cell-based; how it was run: as §1
[11] = target: T1, Epidermal growth factor receptor; assay: Inhibition of wild type EGFR phosphorylation in human A431 cells assessed as reduction in AKT phosphorylation at 0.2 to 5 uM by Western blotting assay; assay type: cell-based; how it was run: as §1
[12] = target: T1, Epidermal growth factor receptor; assay: Inhibition of wild type EGFR phosphorylation in human A431 cells assessed as reduction in ERK phosphorylation at 0.2 to 5 uM by Western blotting assay; assay type: cell-based; how it was run: as §1
[13] = test system: NCI-H1975; assay: Antitumor activity against human NCI-H1975 cells xenografted in STOCK-Foxn1nu/Nju nude mouse assessed as inhibition of tumor growth at 10 to 50 mg/kg/day, po qd for 14 days relative to untreated control; assay type: functional, organism-based
How it was run: (§2)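 Nude mice (STOCK-Foxn1nu/Nju, 5–6 weeks, 20–25 g) were given s.c. 3×10⁶ H1975 cells in 0.1 mL PBS in the right oxter. Dosing began three days after implant, with random allocation to groups. Doses were 10, 20 or 50 mg/kg, oral, once daily for 14 days; vehicle controls got oral 25% PEG-400. Tumor volume was taken as A×B²/2 from perpendicular diameters. Tumors were excised and weighed at the end. n = 5, mean ±SD.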

[14] = test system: NCI-H1975; assay: Antitumor activity against human NCI-H1975 cells xenografted in STOCK-Foxn1nu/Nju nude mouse assessed as inhibition of tumor growth at 50 mg/kg/day, po qd for 14 days relative to untreated control; assay type: functional; conditions: 336 h, read-out: TGI; how it was run: as §2
[15] = test system: NCI-H1975; assay: Antitumor activity against human NCI-H1975 cells xenografted in STOCK-Foxn1nu/Nju nude mouse assessed as inhibition of tumor growth at 20 mg/kg/day, po qd for 14 days relative to untreated control; assay type: functional; conditions: 336 h, read-out: TGI
How it was run: (§3)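 Female/male unstated; 5–6-week-old nude mice (20–25 g) implanted subcutaneously in the right oxter with 3×10⁶ H1975 cells in 0.1 mL PBS. After 3 days, mice were randomised into groups and dosed orally once daily for 14 days at 10, 20 or 50 mg/kg; controls received oral 25% PEG-400. Tumour volume was taken as A×B²/2. Body weight and mortality were monitored. Tumours were weighed at sacrifice. n = 5.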

[16] = test system: NCI-H1975; assay: Antitumor activity against human NCI-H1975 cells xenografted in STOCK-Foxn1nu/Nju nude mouse assessed as inhibition of tumor growth at 10 mg/kg/day, po qd for 14 days relative to untreated control; assay type: functional; conditions: 336 h, read-out: TGI; how it was run: as §2
[17] = test system: Mus musculus; assay: Toxicity in human NCI-H1975 cells xenografted STOCK-Foxn1nu/Nju nude mouse assessed as drug tolerability 10 to 50 mg/kg/day, po qd for 14 days relative to untreated control; assay type: organism-based; conditions: in vivo, 336 h; how it was run: as §3
[18] = test system: Mus musculus; assay: Toxicity in human NCI-H1975 cells xenografted STOCK-Foxn1nu/Nju nude mouse assessed as mouse mortality 10 to 50 mg/kg/day, po qd for 14 days relative to untreated control; assay type: organism-based; conditions: in vivo, 336 h; how it was run: as §3
[19] = test system: Mus musculus; assay: Toxicity in human NCI-H1975 cells xenografted STOCK-Foxn1nu/Nju nude mouse assessed as body weight loss 10 to 50 mg/kg/day, po qd for 14 days relative to untreated control; assay type: organism-based; conditions: in vivo, 336 h
How it was run: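 Body weight was tracked over 14 days of once-daily oral dosing at 10, 20 or 50 mg/kg, against 25% PEG-400 vehicle. Mice were nude (STOCK-Foxn1nu/Nju, 5–6 weeks, 20–25 g) carrying s.c. H1975 xenografts (3×10⁶ cells in PBS). Dosing started three days after implant. n = 5, mean ±SD.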

[20] = target: Epidermal growth factor receptor (Homo sapiens, UniProt P00533, L858R/T790M); assay: biochemical; assay type: cell-based, Sf9
[21] = target: T1, Epidermal growth factor receptor; assay type: cell-based, Sf9

T1 sequence (P00533 whole entry): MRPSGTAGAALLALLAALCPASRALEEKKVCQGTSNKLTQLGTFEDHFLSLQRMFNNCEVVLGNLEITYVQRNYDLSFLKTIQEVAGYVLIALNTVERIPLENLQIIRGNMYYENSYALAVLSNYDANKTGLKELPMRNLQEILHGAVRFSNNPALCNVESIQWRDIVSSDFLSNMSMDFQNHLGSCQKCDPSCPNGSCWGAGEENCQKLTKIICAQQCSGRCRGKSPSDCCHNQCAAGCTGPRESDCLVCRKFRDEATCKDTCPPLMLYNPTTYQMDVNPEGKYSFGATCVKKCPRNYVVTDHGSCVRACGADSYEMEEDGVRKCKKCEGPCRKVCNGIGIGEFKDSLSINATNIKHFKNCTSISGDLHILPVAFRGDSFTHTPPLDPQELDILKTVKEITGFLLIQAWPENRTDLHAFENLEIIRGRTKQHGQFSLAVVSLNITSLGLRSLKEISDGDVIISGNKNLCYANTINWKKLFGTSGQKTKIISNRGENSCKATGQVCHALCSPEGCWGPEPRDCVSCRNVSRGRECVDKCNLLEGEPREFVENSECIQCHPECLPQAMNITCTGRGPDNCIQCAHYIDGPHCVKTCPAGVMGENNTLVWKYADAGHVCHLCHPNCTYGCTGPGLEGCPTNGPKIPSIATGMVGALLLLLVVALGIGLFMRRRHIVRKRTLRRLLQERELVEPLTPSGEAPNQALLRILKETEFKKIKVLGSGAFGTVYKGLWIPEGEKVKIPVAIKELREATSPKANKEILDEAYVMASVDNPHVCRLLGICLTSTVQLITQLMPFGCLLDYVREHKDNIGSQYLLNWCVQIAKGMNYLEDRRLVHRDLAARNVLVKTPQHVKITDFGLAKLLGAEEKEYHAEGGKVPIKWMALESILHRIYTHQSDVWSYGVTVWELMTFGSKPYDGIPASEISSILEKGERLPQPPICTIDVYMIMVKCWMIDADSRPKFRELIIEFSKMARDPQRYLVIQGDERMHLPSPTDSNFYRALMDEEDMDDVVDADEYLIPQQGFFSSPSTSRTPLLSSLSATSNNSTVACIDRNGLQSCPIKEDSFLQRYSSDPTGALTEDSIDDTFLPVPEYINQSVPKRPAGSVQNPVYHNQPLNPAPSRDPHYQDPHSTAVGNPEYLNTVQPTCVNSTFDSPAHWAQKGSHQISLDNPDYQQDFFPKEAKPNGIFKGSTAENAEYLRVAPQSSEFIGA
Chain of Epidermal growth factor receptor (Homo sapiens, UniProt P00533, L858R/T790M) (P00533 25-1210 T790M/L858R limits assumed): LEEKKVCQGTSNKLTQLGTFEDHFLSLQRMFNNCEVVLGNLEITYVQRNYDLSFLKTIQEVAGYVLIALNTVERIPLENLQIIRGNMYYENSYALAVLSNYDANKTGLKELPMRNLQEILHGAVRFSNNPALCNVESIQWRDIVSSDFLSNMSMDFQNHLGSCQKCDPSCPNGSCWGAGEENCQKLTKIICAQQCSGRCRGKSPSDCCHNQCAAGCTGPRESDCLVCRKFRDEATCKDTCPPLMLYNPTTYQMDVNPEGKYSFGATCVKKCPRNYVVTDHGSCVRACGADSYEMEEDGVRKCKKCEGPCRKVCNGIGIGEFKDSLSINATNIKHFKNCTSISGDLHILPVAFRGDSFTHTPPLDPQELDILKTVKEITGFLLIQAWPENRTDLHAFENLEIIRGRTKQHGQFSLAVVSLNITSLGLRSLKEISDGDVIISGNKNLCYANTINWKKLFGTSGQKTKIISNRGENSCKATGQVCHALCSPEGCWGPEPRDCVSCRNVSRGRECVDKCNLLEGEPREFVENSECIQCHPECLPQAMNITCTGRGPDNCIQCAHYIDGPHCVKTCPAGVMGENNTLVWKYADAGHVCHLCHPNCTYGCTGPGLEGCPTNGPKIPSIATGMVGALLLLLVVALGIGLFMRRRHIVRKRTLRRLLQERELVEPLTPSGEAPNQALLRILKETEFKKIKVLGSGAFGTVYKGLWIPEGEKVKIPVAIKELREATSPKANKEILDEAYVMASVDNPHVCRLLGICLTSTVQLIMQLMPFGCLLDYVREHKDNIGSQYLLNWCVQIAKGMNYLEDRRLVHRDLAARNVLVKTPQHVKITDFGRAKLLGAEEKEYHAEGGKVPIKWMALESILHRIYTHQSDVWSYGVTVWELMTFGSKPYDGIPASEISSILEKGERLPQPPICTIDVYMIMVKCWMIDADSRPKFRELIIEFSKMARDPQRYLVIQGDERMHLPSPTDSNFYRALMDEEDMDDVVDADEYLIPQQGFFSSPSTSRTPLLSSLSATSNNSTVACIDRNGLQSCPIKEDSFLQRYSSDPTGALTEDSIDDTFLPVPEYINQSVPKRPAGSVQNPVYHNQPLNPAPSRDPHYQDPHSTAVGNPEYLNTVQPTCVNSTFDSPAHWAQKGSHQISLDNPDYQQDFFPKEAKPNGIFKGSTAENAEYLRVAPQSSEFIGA
Chain of Epidermal growth factor receptor (Homo sapiens), P00533 [L858R,T790M] (P00533 whole entry T790M/L858R, looked up): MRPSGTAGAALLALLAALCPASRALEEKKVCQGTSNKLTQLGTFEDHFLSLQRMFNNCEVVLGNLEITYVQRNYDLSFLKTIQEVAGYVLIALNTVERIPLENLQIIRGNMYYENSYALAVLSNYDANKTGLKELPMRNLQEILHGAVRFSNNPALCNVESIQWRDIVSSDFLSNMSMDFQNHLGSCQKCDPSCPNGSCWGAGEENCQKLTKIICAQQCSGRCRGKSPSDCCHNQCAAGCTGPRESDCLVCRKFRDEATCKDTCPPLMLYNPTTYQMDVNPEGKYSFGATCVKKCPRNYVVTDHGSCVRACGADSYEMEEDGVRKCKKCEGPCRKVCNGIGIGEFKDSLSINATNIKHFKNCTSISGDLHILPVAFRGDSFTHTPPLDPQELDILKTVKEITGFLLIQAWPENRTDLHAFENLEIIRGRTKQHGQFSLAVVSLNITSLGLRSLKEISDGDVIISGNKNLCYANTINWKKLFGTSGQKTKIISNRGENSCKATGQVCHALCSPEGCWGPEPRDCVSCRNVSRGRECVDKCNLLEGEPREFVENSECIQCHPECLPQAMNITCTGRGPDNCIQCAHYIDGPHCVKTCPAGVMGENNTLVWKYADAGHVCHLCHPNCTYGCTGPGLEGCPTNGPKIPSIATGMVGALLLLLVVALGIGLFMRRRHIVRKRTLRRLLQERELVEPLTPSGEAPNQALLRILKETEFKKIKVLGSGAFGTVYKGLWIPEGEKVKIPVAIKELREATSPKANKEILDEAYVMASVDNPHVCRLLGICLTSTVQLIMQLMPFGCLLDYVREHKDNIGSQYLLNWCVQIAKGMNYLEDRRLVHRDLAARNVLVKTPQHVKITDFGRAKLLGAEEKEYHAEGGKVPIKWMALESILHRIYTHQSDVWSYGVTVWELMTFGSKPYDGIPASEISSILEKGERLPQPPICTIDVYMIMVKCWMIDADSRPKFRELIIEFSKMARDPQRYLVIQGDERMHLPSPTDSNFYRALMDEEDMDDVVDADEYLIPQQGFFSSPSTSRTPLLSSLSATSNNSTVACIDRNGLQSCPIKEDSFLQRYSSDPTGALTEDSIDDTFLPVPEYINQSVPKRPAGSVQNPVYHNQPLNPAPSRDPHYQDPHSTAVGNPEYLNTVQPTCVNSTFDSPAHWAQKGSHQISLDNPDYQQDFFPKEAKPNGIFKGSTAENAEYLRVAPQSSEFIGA

SMILES	IC50 [1]	IC50 [2]	IC50 [3]	IC50 [4]	IC50 [5]	IC50 [20]	IC50 [21]	other results
C=CC(=O)Nc1cccc(Nc2nc(Nc3ccc(CN4CCOCC4)cc3)ncc2Cl)c1	37 nM	382 nM	44 nM	4450 nM	> 40000 nM			inhibition [6]: Dose-dependent effect; inhibition [7]: 100%; inhibition [8]: Dose-dependent effect; inhibition [9]: Dose-dependent effect; inhibition (INH) [10]: Dose-dependent effect; inhibition (INH) [11]: Dose-dependent effect; inhibition (INH) [12]: Dose-dependent effect; TGI [13]: Dose-dependent effect; inhibition in vivo at 50 mg/kg/day [14]: 64.6%; inhibition in vivo at 20 mg/kg/day [15]: 45.3%; inhibition in vivo at 10 mg/kg/day [16]: 39%; Activity [17]: Non-Toxic; Activity [18]: Non-Toxic; Activity [19]: < 5%
C=CC(=O)Nc1cccc(Nc2nc(Nc3ccc(OCCN4CCOCC4)c(Cl)c3)ncc2Cl)c1	500 nM	870 nM	57 nM	14000 nM	22400 nM	> 100 nM	> 1000 nM	
C=CC(=O)Nc1ccccc1Nc1nc(Nc2ccc(CN3CCOCC3)cc2)ncc1Cl	104 nM	112 nM	995 nM	2640 nM	> 40000 nM	15.3 nM	> 800 nM	
C=CC(=O)Nc1cccc(Nc2nc(Nc3ccc(OCCN4CCOCC4)cc3)ncc2Cl)c1	215 nM	385 nM	43 nM	5710 nM	31500 nM	94.7 nM	961 nM	
C=CC(=O)Nc1cccc(Nc2nc(Nc3ccc(CN4CCOCC4)cc3OC)ncc2Cl)c1	287 nM	2060 nM	52 nM	16600 nM	28800 nM	17 nM	> 500 nM	
C=CC(=O)Nc1ccccc1Nc1nc(Nc2ccc(OCC(=O)N3CCOCC3)cc2)ncc1Cl	132 nM	42 nM	418 nM	2650 nM	39500 nM	24.8 nM	143 nM	
C=CC(=O)Nc1cccc(Nc2nc(Nc3ccc(N4CCN(C(C)=O)CC4)cc3OC)ncc2C(F)(F)F)c1 [ROCILETINIB]	299 nM		31 nM	3240 nM	> 40000 nM			inhibition in vivo at 50 mg/kg/day [14]: 70.2%
C=CC(=O)Nc1ccccc1Nc1nc(Nc2ccc(OCCN3CCOCC3)cc2)ncc1Cl	240 nM	478 nM	524 nM	4700 nM	> 40000 nM			
C=CC(=O)Nc1ccccc1Nc1nc(Nc2ccc(NC(=O)CN3CCOCC3)cc2)ncc1Cl	128 nM	104 nM	491 nM	5110 nM	21600 nM	21.7 nM	592 nM	
C=CC(=O)Nc1cccc(Nc2nc(Nc3ccc(CN4CCOCC4)cc3)ncc2F)c1	609 nM	444 nM	41 nM	4460 nM	22700 nM	80.8 nM	500 nM	
C=CC(=O)Nc1cc(Nc2nccc(-c3cn(C)c4ccccc34)n2)c(OC)cc1N(C)CCN(C)C [OSIMERTINIB]								inhibition in vivo at 20 mg/kg/day [15]: 98.8%
C=CC(=O)Nc1cccc(Oc2nc(Nc3ccc(CC(=O)N4CCOCC4)cc3)ncc2Cl)c1	296 nM	2190 nM	48 nM	2940 nM	> 40000 nM	101 nM	996 nM	
C=CC(=O)Nc1ccccc1Nc1nc(Nc2ccc(OCCCN3CCOCC3)cc2)ncc1Cl	217 nM	584 nM	587 nM	4740 nM	> 40000 nM	21.5 nM	767 nM	
C=CC(=O)Nc1cccc(Nc2nc(Nc3ccc(CC(=O)N4CCOCC4)cc3)ncc2Cl)c1	256 nM	760 nM	58 nM	1660 nM	22000 nM	96.6 nM	< 500 nM	

Reference: ChEMBL document CHEMBL4270490, “Synthesis and biological evaluation of morpholine-substituted diphenylpyrimidine derivatives (Mor-DPPYs) as potent EGFR T790M inhibitors with improved activity toward the gefitinib-resistant non-small cell lung cancers (NSCLC)” (Eur J Med Chem, 2017)
